Screening results (PubChem)
This is a sample that favours compounds with a hit; in the whole collection about 3.5% have one here.
MrgX1 antagonist – antagonists of human MrgX1 receptor, primary screen, HEK293 cells, Fluo-4 calcium flux. Mas-related G-protein coupled receptor member X1 (Homo sapiens), Q96LB2. 1.3% of 310,000 active. B-score at 10 µM. AID 588676, 2011. BAM8-22 antagonism; active compounds read low;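 active = calcium-response B-score plate-corrected more than 3 library SD below zero, starting fluorescence within 5 deviations, no agonist response on first addition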;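 also: peak minus trough fluorescence over baseline after final BAM8-22 challenge near maximal dose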
Target sequence (Q96LB2 whole entry, looked up): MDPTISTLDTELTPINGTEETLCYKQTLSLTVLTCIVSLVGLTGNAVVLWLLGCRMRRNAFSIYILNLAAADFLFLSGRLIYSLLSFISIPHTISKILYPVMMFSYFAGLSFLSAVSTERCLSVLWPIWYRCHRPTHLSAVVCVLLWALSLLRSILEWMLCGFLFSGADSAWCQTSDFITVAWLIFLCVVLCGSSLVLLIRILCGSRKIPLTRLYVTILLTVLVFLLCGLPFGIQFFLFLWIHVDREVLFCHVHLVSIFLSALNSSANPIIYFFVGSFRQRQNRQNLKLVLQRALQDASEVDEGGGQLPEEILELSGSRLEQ
RGS4 block – RGS4 inhibitors, primary screen, cell-based, HEK293 M3R inducible RGS4, calcium flux; Fluo-4 calcium flux; active compounds read high; triggered by carbachol at its EC20; B-score at 10 µM; Regulator of G-protein signaling 4 (Homo sapiens), P49798; 0.45% of 310,000 active;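 active = B-score, a plate-corrected calcium signal, over three deviations above library mean, with baseline fluorescence within five deviations of library mean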;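 also: RGS4 expression induced by doxycycline in cells with stable M3 receptor; B-score is computed from the integrated fluorescence ratio over baseline after carbachol; higher B-score means a larger calcium signal and so more RGS4 inhibition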
Target sequence (P49798 whole entry, looked up): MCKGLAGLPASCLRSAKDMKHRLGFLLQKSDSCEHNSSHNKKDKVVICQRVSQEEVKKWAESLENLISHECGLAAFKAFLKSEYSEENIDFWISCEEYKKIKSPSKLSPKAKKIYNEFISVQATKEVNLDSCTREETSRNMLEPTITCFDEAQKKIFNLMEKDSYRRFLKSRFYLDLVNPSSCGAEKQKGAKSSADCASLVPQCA
MrgX1 agonist – agonists of human MrgX1 receptor, primary screen, HEK293 cells, Fluo-4 calcium flux | Fluo-4 calcium fluorescence, agonist mode; active compounds read high | B-score at 10 µM | 0.44% of 310,000 active | AID 588627, 2011;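 active = calcium response B-score plate-corrected fluorescence ratio at least 3 library SD, with starting fluorescence B-score inside 5 SD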
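System – MrgX1-expressing HEK293 cells · Incubation – cells plated overnight, dye loaded 0.5 h 37 °C, 0.5 h room temperature · Technique – kinetic Fluo-4 NW fluorescence of intracellular calcium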
MrgX1 PAM – positive allosteric modulators of MrgX1, primary screen, HEK293 cells, Fluo-4 calcium flux. Mas-related G-protein coupled receptor member X1 (Homo sapiens), Q96LB2. FDSS; active compounds read high. B-score at 10 µM. 0.63% of 310,000 active;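 active = plate-corrected calcium response at least 3 library SD above typical, normal starting fluorescence, not activating the receptor alone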;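 also: compound read alongside a low EC10 to EC30 dose of BAM8-22 agonist; peak minus trough fluorescence over baseline measured at the second addition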
RGS4 pot – RGS4 potentiators or activators, primary screen, cell-based, HEK293 M3R inducible RGS4, calcium flux | carbachol calcium flux Fluo4; active compounds read low | B-score at 10 µM | AID 463111, 2010 | 0.92% of 310,000 active;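 active = B-score of the integrated calcium signal more than 4 SD below the library mean, with starting fluorescence not abnormally high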;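 also: negative B-score means reduced calcium response which marks RGS4 activation or potentiation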
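Material: Inducible-RGS4 HEK293 cells carrying M3 receptor; also added: carbachol at ECmax as muscarinic agonist stimulus; incubation: compound preincubation 20 min at room temperature before agonist; signal: Fluo4-AM (2 µM) calcium-flux fluorescence, kinetic read; measure: integrated calcium ratio converted to B score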
Active calls of the source: *; i = inactive; . = not tested or not shown.

SMILES	MrgX1 antagonist	RGS4 block	MrgX1 agonist	MrgX1 PAM	RGS4 pot
CC(=O)NC(CC(C)C)C(=O)NC(CO)C(=O)NC(CCC(=O)O)C(=O)NC(C)C(=O)NC(CC(C)C)C(N)=O (stereo unspecified)	i	i	i	i	i
CC[C@@H](C)[C@H](NC(=O)OC(C)(C)C)c1nnc(S(=O)(=O)Cc2cc(C)ccc2C)o1	i	i	i	7.07*	i
C#CCOCCOCCOCCNc1nc(N2CCN(C(=O)CCCCCCCCCCNC(=O)Cn3cc(CCCCCN)nn3)CC2)nc(N2CCN(C(=O)CCCCCCCCCCNC(=O)[C@H]([C@@H](C)CC)n3cc(CCCCN=C(N)N)nn3)CC2)n1	i	.	116*	i	.
COC(=O)c1c(-c2ccc(OC)cc2)oc2ccc(-c3ccc(OC)nc3)cc12	i	i	i	i	i
COc1cc(/C=C(\C#N)c2nc3ccccc3[nH]2)cc(OC)c1O	i	i	43.9*	i	i
Cc1ccc(C)c(NC(=O)C2CC3c4ccccc4C2c2ccccc23)c1 (stereo unspecified)	-5.45*	i	i	i	i
CC(C)(C)n1nnnc1C(c1cccnc1)N(Cc1ccccc1)Cc1cccs1 (stereo unspecified)	-5.98*	i	i	i	i
COc1ccc(C(=O)COC(=O)CCN2C(=O)[C@@H]3[C@H](C2=O)[C@@H]2C[C@H]3C(Br)C2Br)cc1 (stereo partly specified)	i	i	i	i	i
CC(C)On1c(SC(C)C)nc2ccccc2c1=O	i	i	i	i	i
Cc1cccn2c(=O)c(C=O)c(Cl)nc12	i	i	i	i	i
CC(C)(C)C1CCc2c(sc(NC(=O)C3CC=CCC3C(=O)O)c2C#N)C1 (stereo unspecified)	i	i	i	i	i
CCOC(=O)CCc1c(C(=O)OCC)[nH]c(CC)c1C(=O)OCc1ccccc1	i	i	i	i	-7.5*
CCCCn1c(SCC(=O)NC(C)CC)nc2ccc(N3CCOCC3)cc2c1=O (stereo unspecified)	i	i	i	i	i
CN(C(=O)/C=C/c1ccc2c(c1)OCO2)c1ccccc1	i	i	i	9.1*	i
CCOC(=O)C(=Cc1c[nH]c2ccc(S(=O)(=O)N(C)C)cc12)C(=O)OCC	i	i	i	6.74*	i
O=C(NNC(=S)Nc1ccccc1Cl)c1ccccc1Br	i	i	i	i	i
CCCCCCCCC[n+]1cccc2c3ccccc3ccc21	i	i	i	i	-8.59*
CCC(Sc1ccc(C(=O)O)cc1)C(=O)O (stereo unspecified)	i	i	i	i	i
COc1ccc(Cc2noc(CN3CCN(C4CCc5ccccc5C4)CC3)n2)cc1OC (stereo unspecified)	i	i	i	i	i
C=CC[N+]1(CC#Cc2ccccc2)CCCC1	i	i	i	i	i
Cc1cc2ncn(S(=O)(=O)c3ccc(F)cc3)c2cc1C	i	i	i	i	i
N#Cc1c2ccccc2nc2ccccc12	i	i	i	i	i
Cc1ccc(C(=O)Nc2ccccc2)cc1S(=O)(=O)N1CCN(C)CC1	i	i	i	i	i
Cc1cccc(NC(=S)N(Cc2cccs2)Cc2cc3cc(C)cc(C)c3[nH]c2=O)c1	-5.45*	i	i	i	i
O=[N+]([O-])c1ccc(N2CCN(Cc3ccccc3)CC2)s1	-4.98*	i	i	i	i
SMILES	MrgX1 antagonist	RGS4 block	MrgX1 agonist	MrgX1 PAM	RGS4 pot
Cc1cc(OCc2cc(C(=O)N3CCC(Oc4cccnc4)CC3)no2)cc(C)c1Cl	i	i	i	i	-6.98*
Cc1ccsc1C=C1C(=O)c2ccccc2C1=O	i	i	i	i	i
CC(C)(C)c1ccc(OCCCNC2CCCC2)cc1	i	i	i	i	-7.37*
CC(=O)N1CCN(S(=O)(=O)c2cccc(C(=O)Nc3cc(C(F)(F)F)ccc3N3CCOCC3)c2)CC1	i	i	i	i	i
Fc1cccc(F)c1-n1c(CN2CCCC2)csc1=S	-5.12*	i	i	i	i
COc1ccccc1NC1=C(Cl)C(=O)N(C2CCCCC2)C1=O	i	i	i	7.6*	i
O=[N+]([O-])c1ccc(Cl)c2c1C1C=CCC1C(c1ccccn1)N2 (stereo unspecified)	-5.64*	i	i	i	i
CCOC(=O)N1CCN(C(=O)c2cn(CC)c3cc(N4CCN(C)CC4)c(F)cc3c2=O)CC1	-7.59*	i	i	i	i
Cc1cccc(NC(=O)C2CCN(C(=O)c3ccc(F)cc3)CC2)n1	i	i	i	i	i
COc1cc(CNCc2cccs2)ccc1OCc1cccs1	i	i	i	i	i
